EBV gp42 block = EBV gp42 inhibition. hit rate 0.42% among 220,000. Fluorescence polarization binding assay, mP read-out. inhibition, % (tested at 21.74 µM). AID 1085. Q1HVG2; in the data active = inhibition above about 50%
Target sequence (Q1HVG2 whole entry, looked up): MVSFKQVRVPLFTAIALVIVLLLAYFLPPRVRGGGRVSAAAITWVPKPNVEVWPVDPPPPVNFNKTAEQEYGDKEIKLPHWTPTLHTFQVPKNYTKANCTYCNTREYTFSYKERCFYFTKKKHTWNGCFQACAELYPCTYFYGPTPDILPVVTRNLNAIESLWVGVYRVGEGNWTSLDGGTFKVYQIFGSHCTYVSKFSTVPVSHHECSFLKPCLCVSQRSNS
ZTA counter = ZTA (EBV) inhibition in EBNA-1 counter-screen | inhibition, % at 11 µM | P03206 | ZTA-DNA binding, fluorescence polarization | hit rate 0.15% among 320,000; in the data active = inhibition above about 33%
Target sequence (P03206 whole entry, looked up): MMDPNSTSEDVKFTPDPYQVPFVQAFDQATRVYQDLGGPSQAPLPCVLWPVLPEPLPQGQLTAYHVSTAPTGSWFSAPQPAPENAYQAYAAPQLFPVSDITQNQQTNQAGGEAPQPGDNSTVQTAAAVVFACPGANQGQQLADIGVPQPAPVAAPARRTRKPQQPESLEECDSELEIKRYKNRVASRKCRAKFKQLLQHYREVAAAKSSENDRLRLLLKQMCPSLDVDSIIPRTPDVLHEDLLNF
HCV core dimer = HCV core protein dimerization inhibition. inhibition, % at 5 µM. AID 1899. hit rate 0.33% among 300,000. TR-FRET GST/Flag-core106 dimerization, 1536-well;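 active = inhibition above the mean of all tested compounds plus 3 SD, set per screening campaign, cut at about 45% in these data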
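System – GST-tagged and Flag-tagged HCV core protein residues 1-106 · Repeats – one well for each compound · Technique – TR-FRET 671 and 617 nm emission · Doses – one concentration, 5 µM, in 0.5% DMSO · Times – 4 h, 22.5 °C incubation · Also added – Eu donor and XL665 acceptor anti-tag antibodies · Measure – percent inhibition of core106 dimerization signal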
EBNA-1 inhibitor = blocks EBNA-1 binding to DNA; EBNA-1 DNA binding, fluorescence polarization; inhibition, % at 14.8 µM; hit rate 0.34% among 300,000; in the data active = inhibition above about 28%
NS3 helicase inh = inhibitors of Hepatitis C virus NS3 helicase; NS3 helicase DNA unwinding, Cy5 molecular beacon fluorescence; inhibition, % at 10.9 µM; hit rate 0.56% among 290,000;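 active = inhibition above the mean of all tested compounds plus 3 SD, set per campaign, cut at about 35% in these data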
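Assay system – hepatitis C virus NS3 helicase domain fragment enzyme · Buffer or medium – MOPS pH 6.5, MgCl2, DTT, Tween20, BSA · Reagent – Cy5/quencher beacon DNA duplex and ATP to start · Compound – single 10.9 µM dose · Timing – 1 h at 25 °C · Technique – Cy5 beacon fluorescence read at start and 1 h · Measure – % inhibition of unwinding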
MEX-5 binding = C. elegans MEX-5 TCR-2 RNA binding activity; activity score (negative = inhibition of binding), % at 10 µM; hit rate 0.38% among 300,000; MEX-5/FITC-TCR2 RNA binding, fluorescence polarization; active compounds read low; Q9XUB2; AID 1832;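 active = inhibition past about -25% in most replicates, and total fluorescence under double the plate's negative control median, limit read from the data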
Each line names hits and unclear results; the compound was inactive in the other large screens. In the library only some 1.7% were active in any assay of this set; here they are far more common.

Cc1ccc(/C=C/C(=O)OCc2nc(N)nc(Nc3ccccc3C)n2)o1	EBV gp42 block 85
O=C(Nc1ccc(S(=O)(=O)NCC2CCCO2)cc1)C1CC(=O)N(c2ccccc2)C1 (stereo unspecified)	none (no result: EBV gp42 block)
O=C(NCCc1ccccc1)c1coc(=O)c(Br)c1	none (no result: EBV gp42 block, ZTA counter, HCV core dimer, EBNA-1 inhibitor)
CCC(Sc1ncccc1Nc1ccccn1)C(=O)O (stereo unspecified)	none (no result: EBV gp42 block, NS3 helicase inh, MEX-5 binding)
COc1ccc(-c2ccc(SCC(=O)NC3CCCCC3)nn2)cc1OC	none (no result: EBV gp42 block)
COc1ccc(OC)c(NC(=O)CSc2ccc(-c3cccnc3)nn2)c1	none (no result: EBV gp42 block)
COc1ccc(NC(=O)CN2C(=O)/C(=C3\SC(=S)N(CCC(=O)O)C3=O)c3ccccc32)cc1	none (no result: EBV gp42 block)
Cn1c(=O)c(C#N)c(-c2ccc(F)cc2)c2cc(C(=O)c3cc(Cl)cc(Cl)c3O)cnc21	none
Cc1noc(/C=C/c2ccco2)c1S(=O)(=O)N1CCC(C(=O)N2CCc3ccccc3C2)CC1	HCV core dimer 48.3
COc1cc2nc(N3CCN(C(=O)OCc4ccccc4)[C@H](C(=O)NC(C)(C)C)C3)nc(N)c2cc1OC	none (no result: EBV gp42 block, NS3 helicase inh, MEX-5 binding)
CC1(C)CC(=O)C2=C(C1)OC1=C(C(=O)CC(C)(C)C1)C2c1ccc(O)c([N+](=O)[O-])c1	none
Cc1cc(C)c2c(N)c(C(=O)c3ccc(Cl)cc3)sc2n1	none
Cc1cc(C(=O)CSc2nnc(-c3ccccc3)o2)c(C)n1CC1COc2ccccc2O1 (stereo unspecified)	none
CCOCCCn1c(=NC(=O)c2cccs2)c(C#N)cc2c(=O)n3cccc(C)c3nc21	EBV gp42 block 54, MEX-5 binding -37
O=C(N/N=C/c1ccc(F)cc1)c1cc(-c2ccco2)nc2ccccc12	EBV gp42 block 82.9, HCV core dimer 68.7, NS3 helicase inh 38.8
CCCCCn1nc(-c2ccccc2)c2nc3ccccc3nc21	EBV gp42 block 161, MEX-5 binding inconclusive
O=C(OCC(=O)N1CCN(C(=O)c2ccco2)CC1)c1cc(-c2ccco2)nc2ccccc12	EBV gp42 block 76, HCV core dimer 68
C=CCOC(=O)C1=C(C)NC(SCC(=O)Nc2nccs2)=C(C#N)C1c1cccs1 (stereo unspecified)	HCV core dimer 49
CC1CCCCN1S(=O)(=O)c1ccc(C(=O)N2CCOCC2)cc1 (stereo unspecified)	none (no result: EBV gp42 block)
COC(=O)c1ccc2c(=O)sc(N3CCC(C(N)=O)CC3)nc2c1	EBV gp42 block 85.2
COc1cc(C(=O)NC(=S)NNC(=O)c2cnccn2)cc(OC)c1OC	MEX-5 binding -46.5
COc1cc(/C=C2/CC/C(=C/c3ccc(O)c(OC)c3)C2=O)ccc1O	none
CCn1nc(-c2ccccc2)c2nc3ccccc3nc21	EBV gp42 block 93, MEX-5 binding inconclusive
CN1/C(=C\C(=O)c2ccco2)C(C)(C)c2ccccc21	ZTA counter 147, EBNA-1 inhibitor 39
O=C(Nc1nc2c(s1)CN(Cc1ccccc1)CC2)C1CCC1	none
CC1(OC(=O)c2cccs2)C(=O)C=C2C=C3CCCN3C=C2C1=O (stereo unspecified)	MEX-5 binding -27 (no result: NS3 helicase inh)
O=C(Nc1ccc(S(=O)(=O)Nc2nccs2)cc1)c1nn(-c2ccccc2)ccc1=O	HCV core dimer 63 (no result: EBV gp42 block)
Oc1ccc(-c2nc3ccccc3nc2-c2ccccc2)cc1	none (no result: EBV gp42 block)
Cc1cccc(N2CCN(S(=O)(=O)c3ccc4c(c3)C(C)(C)C(=O)N4C)CC2)c1C	HCV core dimer 47 (no result: EBV gp42 block)
CN(C)S(=O)(=O)c1ccc(NC(=O)Cc2ccc(S(=O)(=O)N3CCOCC3)s2)cc1	HCV core dimer 49
Cc1ccc(S(=O)(=O)c2c(N)n(Cc3ccco3)c3nc4ccccc4nc23)cc1	EBV gp42 block 61.1
N#Cc1c(-c2ccco2)cc(-c2cccnc2)nc1N	none
COc1ccc(C(=O)Nc2cccc(-c3cc4ccccc4oc3=O)c2)cc1[N+](=O)[O-]	EBV gp42 block 58.4 (no result: MEX-5 binding)
N#Cc1c(-c2ccccc2)nc(SCC(=O)Nc2ccc(OC(F)(F)Cl)cc2)[nH]c1=O	none (no result: EBV gp42 block)
C#CCOCCOCCOCCNc1nc(N2CCN(C(=O)CCCCCCCCCCNC(=O)Cn3cc(C[C@@H](C)O)nn3)CC2)nc(N2CCN(C(=O)CCCCCCCCCCNC(=O)[C@H](CCCCN)n3cc(C[C@@H](C)CC)nn3)CC2)n1	none (no result: EBV gp42 block, NS3 helicase inh, MEX-5 binding)
COc1ccc(/C(N)=N/OC(=O)/C=C/c2ccccc2)cc1	none
O=c1cc(CCl)nc2sc3ccccc3n12	none
Cc1cc(C)cc(C(=O)N(CCc2ccccc2)C2CC3CCC(C2)N3C)c1 (stereo unspecified)	none (no result: EBV gp42 block)
COc1ccc(-n2c(Cc3cccn3C)nnc2SCC(=O)Nc2ccc3c(c2)OCCO3)cc1	none
COC(=O)/C=C1\C(=O)N(c2nc3ccccc3s2)C(=S)N1c1ccc(F)cc1	MEX-5 binding -30

High-throughput results (PubChem)
